# Assay results from paper PMC2671235 (Biochemistry, 2009).
# “Also recorded” adds a separate entry of the source. Like-named read-outs stand apart in the source and are kept apart here. Ends that are not written are not given here.
# Assays:
# [1] = biological target: T1, S100A10 (Homo sapiens, UniProt P60903); experiment: ITC of AnII binding to S100A10
# In short: (§1)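 Isothermal titration calorimetry in 20 mM Tris, 0.2 mM EDTA, 1 mM TCEP, pH 7.5. S100A10 was run with 5 mM calcium or without calcium; Ca2+-S100A11 was run with or without 100 mM NaCl. Protein and peptide were co-dialysed at 4°C. Screens injected 2 μL of about 0.75 mM peptide into about 20–25 μM protein at 10 and 25°C, continuing to saturation when heat appeared. Integrated heats were fit to two sequential sites per dimer, over five temperatures. ΔCp was taken from the slope of ΔHcal against temperature.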
# [2] = tested on: S100A11; details: cited from earlier work
# [3] = tested on: S100A10; details: literature; ref [15]; cited from earlier work
# [4] = biological target: T2, S100A11 (Homo sapiens, UniProt P31949); experiment: Far-UV CD difference spectra, peptide with S100A11; format: binding; details: for fractional helicity upon binding: far-UV CD difference spectra, 10 μM protein, 50 μM peptide, 5 mM calcium; for coil-to-helix transition upon binding: far-UV CD, Ca2+-S100A11
# T2 sequence (P31949 1-105): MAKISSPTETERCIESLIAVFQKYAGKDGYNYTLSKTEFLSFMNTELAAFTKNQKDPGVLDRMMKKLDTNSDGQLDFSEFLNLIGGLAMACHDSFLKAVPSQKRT
# In short: (§2)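 Recombinant S100 protein expressed in E. coli BL21(DE3), purified by phenyl-Sepharose and Sephadex G-75; S100A10 eluted in 8 M urea and refolded by dialysis. Far-UV CD recorded 250–200 nm on 10 μM protein plus 50 μM peptide in binding buffer with 5 mM calcium. Difference spectrum: complex minus free peptide minus free protein, converted to mean residue ellipticity assuming saturated sites. Fraction helicity derived from [Θ]222 against temperature-dependent coil and helix reference values.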
# [5] = Far-UV CD of free peptides; format: physicochemical; details: TFE up to 60%, with or without calcium
# In short: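 Peptides were run at […] in 20 mM Tris, 3 mM DTT, 0.2 mM EDTA, pH 7.5, without or with 5 mM calcium. TFE was added up to 60% final. Buffer-corrected ellipticity was converted to mean residue ellipticity. Fraction helicity was taken from [Θ]222 against temperature-dependent fully coiled and fully helical reference values.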
# [6] = Analytical equilibrium ultracentrifugation; format: physicochemical; details: 4°C, 35,000 rpm, 20 mM Tris, 1 mM TCEP, 0.2 mM EDTA, pH 7.5, absence or presence of 5 mM calcium; single species fit
# In short: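 Peptides were N-terminally acetylated; AnII carried an added C-terminal Tyr. Concentrations came from ε280 of 5,500 (AnI) and 1,490 (AnII) M−1 cm−1. Radial distributions were fitted to a single-species equilibrium equation using partial specific volumes of 0.748 (AnI) and 0.745 (AnII) cm3/g.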
# [7] = biological target: T2, S100A11; experiment: ITC of AnII binding to Ca2+-S100A11
# In short: as §1
# [8] = tested on: sixteen members of S100 protein family; experiment: Screen of peptides against S100 family; format: binding, human; details: S100 proteins other than the partners found (S100A6, S100A10, S100A11)
# [9] = biological target: T1, S100A10; experiment: Far-UV CD difference spectra, AnII with S100A10; format: binding
# In short: as §2
# [10] = tested on: calmodulin; experiment: Trp fluorescence screen of AnI against calmodulin; format: binding; details: protein:peptide ratio up to 5:1
# In short: (§3)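 This screen used a thermostated cell, 295 nm excitation, and emission scanned over 305–400 nm. Concentrated protein in assay buffer was added stepwise to 2 μM AnI, up to 10 μM protein (5:1). For Trp-containing S100A1, A3, A8, A9 and A13, AnI was instead added to 2 μM protein up to 5:1 peptide:protein, and protein-only spectra were subtracted.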
# [11] = biological target: T3, S100A6 (Homo sapiens, UniProt P06703); experiment: ITC of AnI binding to Ca2+-S100A6; details: different temperatures, relative to free energy of binding
# In short: (§4)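 VP-ITC in 20 mM Tris, 0.2 mM EDTA, 1 mM TCEP, pH 7.5 with 5 mM calcium. Protein and peptide were co-dialysed with three buffer changes at 4°C. Because of its limited solubility, the AnI peptide was placed in the cell and the S100 protein titrated from the syringe. Runs were done at five temperatures (15–35°C). Integrated injection heats were fitted to a two identical non-interacting sites per dimer model.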
# [12] = tested on: S100 protein family members (S100A1-S100A13, S100B, S100P, S100Z); experiment: Trp fluorescence screen of AnI against other S100 proteins; format: binding, human; details: any S100 protein other than S100A11 and S100A6; protein:peptide ratio up to 5:1
# In short: as §3
# [13] = biological target: T3, S100A6; experiment: Far-UV CD difference spectra, AnI with S100A6; format: binding
# [14] = tested on: S100A6 variants (Y73F, Y84S, Y73F/Y84S); experiment: Binding affinity of AnI for substituted S100A6 variants; set-up: species or system human; details: data not shown
# [15] = biological target: T3, S100A6; experiment: Trp fluorescence titration of AnI with S100A6; format: binding
# [16] = biological target: T2, S100A11; experiment: ITC of AnI binding to Ca2+-S100A11
# In short: as §4
# [17] = Trp fluorescence emission of free AnI; format: physicochemical; details: free AnI in solution, excitation 295 nm, emission 305-400 nm, pH 7.5
# [18] = biological target: T2, S100A11; experiment: Trp fluorescence titration of AnI with S100A11; format: binding
# In short: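 Intrinsic Trp emission of 2 μM peptide, excited at 295 nm and read at 305–400 nm. Protein was added stepwise in 1.2 μM increments to 10 μM, a final 5:1 protein:peptide ratio. Emission intensity and maximum were followed. Kd came from fitting the intensity change against protein concentration to a model with two identical sites per dimer.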
# [19] = tested on: S100A6-Y84S; experiment: Far-UV CD difference spectra, AnI with S100A6-Y84S; format: binding, human; details: 5 mM calcium
# In short: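 Spectra of 10 μM protein with 50 μM AnI in 5 mM calcium binding buffer were recorded at 250–200 nm. The difference spectrum was complex minus free peptide minus free protein, converted to mean residue ellipticity assuming saturated sites.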
# [20] = tested on: calmodulin; details: ref [27]; cited from earlier work
# [21] = tested on: Ca2+-S100P; details: ref [25], cited from earlier work
# [22] = ITC screen and calcium dependence
# [23] = slope of ΔHcal vs temperature, ITC at 5 temperatures
# [24] = literature, AnII labeled with Prodan in that study, ref [15]
# [25] = 5 mM calcium, pH 7.5, excitation 295 nm
# T1 sequence (P60903 whole entry): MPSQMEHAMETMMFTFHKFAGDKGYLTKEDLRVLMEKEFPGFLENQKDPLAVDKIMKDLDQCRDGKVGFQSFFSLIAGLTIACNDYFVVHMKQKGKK
substance,measurement,setting,value
Ac-STVHEILSKLSLEGY [AnII],effect of calcium on ITC binding,[1]; 5 mM calcium compared with absence of calcium,very similar to the data obtained in the absence of calcium
same,binding,[1]; [22],the binding is independent of calcium; also recorded: AnII has been found to bind S100A10
same,enthalpy of binding (sign/size),"[1]; ITC, total enthalpy from both binding sites, entire temperature range",large and negative; also recorded: exothermic
same,"ΔCp,exp",[1]; [23],−2.4±0.3 kJ/(mol·K)
same,binding,"[2]; NMR spectroscopy, ref [16]",AnII can interact with Ca^2+-S100A11
same,binding,[2]; [24],S100A11 binds AnI but not AnII
same,binding,[3],S100A10 binds AnII but not AnI
same,fractional helicity upon binding,[4],0.57
same,coil-to-helix transition upon binding,[4],undergo a coil-to-helix transition upon binding
same,secondary structure in TFE,[5],far-UV CD spectra characteristic of helices
same,molecular mass in solution (oligomeric state),[6],1.9 ± 0.16 kDa
same,effect of ionic strength on thermodynamics of binding,[7]; 100 mM NaCl,did not have any effect on the thermodynamics of binding
same,enthalpy of binding (sign/size),[7]; ITC,endothermic but small relative to the Gibbs energy of binding
same,binding,[7]; [22],this binding to S100A11 is also modulated by calcium; also recorded: AnII has been found to bind S100A10 and Ca^2+-S100A11
same,"ΔCp,exp",[7]; [23],−1.1±0.2 kJ/(mol·K)
same,binding to the other S100 proteins,[8],bind to only these S100 proteins and not the others
same,helicity when bound,[9]; compared to AnII bound to S100A11,AnII becomes more helical when bound to S100A10 compared to when it is bound to S100A11
same,coil-to-helix transition upon binding,"[9]; far-UV CD, S100A10",undergo a coil-to-helix transition upon binding
Ac-AMVSEFLKQAWFIE [AnI],change in Trp fluorescence / binding in screen,[10],did not show changes in Trp fluorescence; also recorded: Neither peptide was found to bind to calmodulin
same,enthalpy of binding (sign/size),[11],either negative or positive but small relative to the free energy of binding
same,binding,[2]; [24],S100A11 binds AnI but not AnII
same,binding,[3],S100A10 binds AnII but not AnI
same,change in Trp fluorescence (emission maximum or intensity) in screen,[12],did not show changes in Trp fluorescence
same,fractional helicity upon binding,[4],0.59
same,coil-to-helix transition upon binding,[4],undergo a coil-to-helix transition upon binding
same,far-UV CD difference spectrum,"[13]; AnI with Ca2+-S100A6 wild type, 10 μM protein, 50 μM AnI, 5 mM calcium",A noted lower elipticity
same,coil-to-helix transition upon binding,"[13]; far-UV CD, Ca2+-S100A6",undergo a coil-to-helix transition upon binding
same,secondary structure in TFE,[5],far-UV CD spectra characteristic of helices
same,effect of S100A6 substitutions on binding affinity,[14],the substitutions do not have a significant effect on the binding affinity
same,fluorescence emission maximum wavelength of AnI upon addition of Ca2+-S100A6,[15]; [25],352 nm
same,change in Trp fluorescence without calcium,[15]; S100A6 in the absence of calcium,No changes in Trp-fluorescence
same,binding,"[15]; Trp fluorescence screen, Ca2+-S100A6",AnI has been found to bind Ca^2+-S100A6
same,molecular mass in solution (oligomeric state),[6],1.9 ± 0.07 kDa
same,Kd,[16],5 ± 2 µM
same,temperature dependence of dissociation constant,"[16]; ITC, 15-35°C",does not depend significantly on temperature
same,enthalpy of binding ΔHcal at 15°C,"[16]; ITC, 15°C, 5 mM calcium",-4 kJ/mol
same,enthalpy of binding ΔHcal at 35°C,"[16]; ITC, 35°C, 5 mM calcium",-30 kJ/mol
same,free energy of binding ΔG=−RTln(Kd),"[16]; per binding site, from ITC Kd",≈ 30 kJ/mol; also recorded: ≈ 26 kJ/mol
same,"ΔCp,exp","[16]; slope of ΔHcal vs temperature, ITC 15-35°C, 5 mM calcium",−1.3±0.2 kJ/(mol·K)
same,fluorescence emission maximum wavelength of free AnI,[17],approximately 359 nm
same,binding to the other S100 proteins,[8],bind to only these S100 proteins and not the others
same,Kd,[18],5 ± 1 µM
same,fluorescence emission maximum wavelength of AnI in presence of Ca2+-S100A11,[18]; [25],350 nm
same,change in Trp emission spectra without calcium,[18]; S100A11 in the absence of calcium,very little change in the emission spectra
same,binding,"[18]; Trp fluorescence screen, Ca2+-S100A11",AnI has been found to bind Ca^2+-S100A6 and Ca^2+-S100A11
same,far-UV CD difference spectrum,[19],the difference spectrum for the Y84S variant has a similar spectrum to that of the wild type
melittin: peptide with the ability to bind both S100P and calmodulin,binding,[20],has the ability to bind both S100P ([25]) and calmodulin
same,ΔCp,[21]; melittin binding to Ca2+-S100P,−2.5±0.5 kJ/(mol·K)
same,binding,[21],has the ability to bind both S100P
